Experimental data of several laboratories.
Lines come from different studies, so protocols differ.
Target: Casein kinase I isoform gamma-1 (CSNK1G1, Homo sapiens, UniProt Q9HCP0)

Cc1ccc(Nc2nccc(N(C)c3ccc4c(C)n(C)nc4c3)n2)cc1S(N)(=O)=O
inhibition (enzyme activity, inhibitor; 0.3 µM): -27%

CS(=O)(=O)N1CCCC(NC(=O)[C@H](CCC2CCCCC2)NC(=O)c2ccc(CNC(=O)c3cnc4ccccn34)cc2)C1 (some centres unmarked)
remaining binding (cell-free assay, competition with immobilised ligand; 0.1 µM): 100%

COc1cc(Cl)c(C(=O)N[C@@H](CN[C@H]2CC[C@@H](N)CC2)Cc2ccc(C#N)cc2)cc1-c1ccc(CN[C@H](C)c2ccc(C)cc2)o1
remaining activity (enzyme activity, inhibitor; 1 µM): 87%

COc1cc2ncnc(Nc3ccc(Oc4ccccc4)cc3C)c2cc1OC
inhibition (enzyme activity, inhibitor; 1 µM): 8%

Nc1ncnc2occ(-c3ccc(NC(=O)Nc4cc(C(F)(F)F)ccc4F)cc3)c12
remaining signal (cell-free assay, inhibitor; 20 µM): 18%

CC(C)(C)c1nc2c(s1)c1nc(N)ncc1c1ccc(NS(=O)(=O)c3c(F)cccc3F)c(F)c12
remaining activity (enzyme activity, inhibitor, radiometric; 1 µM): 63%

N#CCCc1ccc2c(c1)-c1[nH]c3ccc([N+](=O)[O-])cc3c1CC(=O)N2
remaining signal (cell-free assay; 0.5 µM): 81.6%

Cc1ccc(C(=O)Nc2ccc(CN3CCN(C)CC3)c(C(F)(F)F)c2)cc1C#Cc1cnc2cccnn12
remaining activity (enzyme activity, inhibitor; 23.5 nM): 89%

COc1cc2ncnc(Nc3ccc(F)c(Cl)c3)c2cc1OCCCN1CCOCC1
remaining signal (cell-free assay; 0.5 µM): 99.5%

Cn1nc(C(F)(F)F)cc1-c1cnc(N2CCc3cc(S(=O)(=O)Nc4c(F)cc(Cl)cc4F)cc(N4CCCC4=O)c32)nc1
remaining binding (cell-free assay, competition with immobilised ligand; 1 µM): 100%

C=CC(=O)Nc1cc(Nc2nccc(Nc3cc(Cl)c(F)cc3C(C)(C)O)n2)c(OC)cc1N1CC[C@@H](N(C)C)C1
inhibition (enzyme activity, inhibitor; 1 µM): 15%

O=C1Nc2ccc(Cl)cc2C1=Cc1cc(Cl)c(O)c(Cl)c1
remaining signal (cell-free assay; 0.5 µM): 89%

CCC(=O)N[C@@H]1CC[C@H](C(=O)N(C)c2ccc(-c3nc4ccccc4o3)cc2)C1
remaining binding (cell-free assay, competition with immobilised ligand; 1 µM): 100%

CNC(=O)c1cc(Oc2ccc(NC(=O)Nc3ccc(Cl)c(C(F)(F)F)c3)cc2)ccn1
inhibition (enzyme activity, inhibitor; 10 µM): -13%

C[C@H](c1cccc(C#N)c1)n1cc(Cl)cc(C(N)=O)c1=N
remaining binding (cell-free assay, competition with immobilised ligand; 1 µM): 96%

O=C(Nc1cnn(-c2csc(C(=O)NC3COC3)c2)c1)Nc1ccccc1Cl
remaining activity (enzyme activity, inhibitor; 5 µM): 99%

CS(=O)(=O)N1CCCC(NC(=O)[C@H](CCC2CCCCC2)NC(=O)c2ccc(CNc3ncnc4c3nnn4-c3ccccc3)cc2)C1 (some centres unmarked)
remaining binding (cell-free assay, competition with immobilised ligand; 0.1 µM): 100%

CCCS(=O)(=O)Nc1ccc(F)c(C(=O)c2c[nH]c3ncc(-c4ccc(Cl)cc4)cc23)c1F
inhibition (enzyme activity, inhibitor; 1 µM): < 10%

CNC(=O)c1ccc(Nc2ncc(C(F)(F)F)c(NCc3nccnc3N(C)S(C)(=O)=O)n2)cc1
remaining binding (cell-free assay, competition with immobilised ligand; 0.1 µM): 82%

Cc1ccc(NC(=O)c2ccc(C)c(C(F)(F)F)c2)cc1C#Cc1nn(C2CCC(O)CC2)c2ncnc(N)c12 (centres unmarked)
remaining signal (cell-free assay; 10 µM): 83%
